Measurements taken from ChEMBL document CHEMBL2331369, “Transport by OATP1B1 and OATP1B3 enhances the cytotoxicity of epigallocatechin 3-O-gallate and several quercetin derivatives” (J Nat Prod, 2013).
Calls of active or inactive are those of the source. The calls are words filed in the database; no cut-off is given here.

How the values were obtained:
CHO [1] = experiment: Induction of apoptosis in CHO cells expressing OATP1B3 haplotype 1 at 10 uM after 48 hrs using propidium iodide and FITC Annexin V staining by flow cytometry; type: functional, Cricetulus griseus
Outline: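 Seeded at 90 000 cells/well for 24 h, then 5 mM sodium butyrate for 24 h, then 10 μM compound for 48 h. Medium and washes pooled with trypsinized cells, spun at 300g for 5 min. Stained with FITC Annexin V plus 4 μg/mL propidium iodide for 20 min in the dark, then flow cytometry. DMSO control; three independent experiments averaged.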

CHO [2] = experiment: Cytotoxicity against CHO cells expressing OATP1B3 haplotype 1 after 48 hrs by […] CellTiter-Glo assay; type: functional, cell-based; settings: Cricetulus griseus
Outline: (§1)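 Seeded at 1600 cells/well, 24 h culture, then 5 mM sodium butyrate induction for 24 h. Cells then exposed to a range of compound concentrations for 48 h in medium with 10% FBS. CellTiter-Glo readout, expressed as percent of DMSO control. IC50 from at least three independent experiments, mean ± SEM.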

CHO [3] = experiment: Cytotoxicity against CHO cells expressing OATP1B1*1b after 48 hrs by […] CellTiter-Glo assay; type: functional, cell-based; settings: Cricetulus griseus; outline: as §1
CHO [4] = experiment: Cytotoxicity against wild type CHO cells after 48 hrs by […] CellTiter-Glo assay; type: cell-based, Cricetulus griseus; settings: for Activity: chinese hamster, cho; for IC50: Cricetulus griseus, CHO; outline: as §1
CHO [5] = experiment: Inhibition of OATP1B3 haplotype 1 (unknown origin) expressed in CHO cells assessed as reduction of [3H]dehydroepiandrosterone sulfate at 50 uM after 5 mins; type: cell-based; settings: Homo sapiens
Outline: (§2)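 Uptake in stably transfected CHO cells grown with 10% FBS. Test compound at 50 μM with 1% DMSO as control. Substrates 0.1 μM E3S or E17βG for 20 s, or 0.5 μM DHEAS for 5 min, all at 37 °C. Net OATP uptake is taken as the wild-type CHO signal subtracted. Values are percent of DMSO control, mean ± SEM of one representative of three experiments.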

CHO [6] = experiment: Inhibition of OATP1B3 haplotype 1 (unknown origin) expressed in CHO cells assessed as reduction of [3H]estradiol 17beta-glucuronide at 50 uM after 20 seconds; type: cell-based; settings: Homo sapiens; outline: as §2
CHO [7] = experiment: Inhibition of OATP1B3 haplotype 1 (unknown origin) expressed in CHO cells assessed as reduction of [3H]estrone-3-sulfate at 50 uM after 20 seconds; type: cell-based; settings: Homo sapiens; outline: as §2
CHO [8] = experiment: Inhibition of OATP1B1*1b (unknown origin) expressed in CHO cells assessed as reduction of [3H]dehydroepiandrosterone sulfate at 50 uM after 5 mins; type: cell-based; settings: Homo sapiens; outline: as §2
CHO [9] = experiment: Inhibition of OATP1B1*1b (unknown origin) expressed in CHO cells assessed as reduction of [3H]estradiol 17beta-glucuronide at 50 uM after 20 seconds; type: cell-based; settings: Homo sapiens; outline: as §2
CHO [10] = experiment: Inhibition of OATP1B1*1b (unknown origin) expressed in CHO cells assessed as reduction of [3H]estrone-3-sulfate at 50 uM after 20 seconds; type: cell-based; settings: Homo sapiens; outline: as §2
CHO [11] = experiment: Cell cycle arrest in CHO cells expressing OATP1B3 haplotype 1 assessed as accumulation at G0/G1 phase at 10 uM after 48 hrs using propidium iodide staining by flow cytometry; settings: Cricetulus griseus
CHO [12] = experiment: Cell cycle arrest in CHO cells expressing OATP1B3 haplotype 1 assessed as accumulation at G0/G1 phase at 1 uM after 48 hrs using propidium iodide and FITC Annexin V staining by flow cytometry; type: functional, cell-based; settings: Cricetulus griseus
Outline: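 Cells plated at 90 000/well for 24 h, held 36 h serum-free to synchronize in G0, induced 24 h with 5 mM sodium butyrate, then compound for 48 h. Fixed in 70% ice-cold ethanol at 4 °C overnight, then 40 min in PBS with 25 μg/mL RNase and 12.5 μg/mL propidium iodide. DNA content by flow cytometry; two independent experiments averaged.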

CHO [13] = experiment: Induction of apoptosis in CHO cells expressing OATP1B3 haplotype 1 at 1 uM after 48 hrs using propidium iodide and FITC Annexin V staining by flow cytometry; type: functional, Cricetulus griseus
Outline: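 Wild-type and OATP1B3 CHO cells plated at 90 000/well for 24 h, induced 24 h with 5 mM sodium butyrate, then compound 48 h (DMSO control). Medium and trypsinized cells pooled, spun 5 min at 300g, PBS-washed. Stained 20 min in the dark with FITC Annexin V and 4 μg/mL propidium iodide, then flow cytometry. Two independent experiments, values averaged.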

Plasma = experiment: Plasma concentration in human at 1600 mg; type: ADME, cell-free
Albumin [14] = target: T1, Albumin (Homo sapiens, UniProt P02768); experiment: Binding affinity to human serum albumin at 1 uM; type: ADME; settings: isolated protein
T1 sequence (P02768 whole entry): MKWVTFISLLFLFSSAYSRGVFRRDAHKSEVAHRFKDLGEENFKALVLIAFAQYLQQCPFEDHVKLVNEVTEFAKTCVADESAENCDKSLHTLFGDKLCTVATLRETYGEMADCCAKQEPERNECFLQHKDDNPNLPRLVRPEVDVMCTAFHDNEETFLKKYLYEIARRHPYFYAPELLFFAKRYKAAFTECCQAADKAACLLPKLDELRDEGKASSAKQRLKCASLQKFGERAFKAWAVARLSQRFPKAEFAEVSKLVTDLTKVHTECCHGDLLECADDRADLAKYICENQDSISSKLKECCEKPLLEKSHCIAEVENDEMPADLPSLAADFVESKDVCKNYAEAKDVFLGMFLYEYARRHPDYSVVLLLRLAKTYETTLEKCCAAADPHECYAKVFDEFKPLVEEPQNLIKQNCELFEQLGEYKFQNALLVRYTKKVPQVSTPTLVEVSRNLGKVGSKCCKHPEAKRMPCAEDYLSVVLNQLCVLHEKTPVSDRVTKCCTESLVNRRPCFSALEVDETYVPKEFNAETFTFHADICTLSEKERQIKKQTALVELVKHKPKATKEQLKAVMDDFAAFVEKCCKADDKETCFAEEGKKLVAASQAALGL

Albumin [15] = target: T1, Albumin; experiment: Binding affinity to human serum albumin at 10 uM; type: ADME; settings: isolated protein
CHO [16] = experiment: Cytotoxicity against CHO cells expressing OATP1B3 haplotype 1 after 48 hrs by […] CellTiter-Glo assay relative to wild type CHO cells; type: functional, Cricetulus griseus
Outline: (§3)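 CHO cells stably expressing OATP1B1*1b or OATP1B3, and wild-type CHO, in DMEM with 10% FBS. Seeded at 1600 cells/well and cultured 24 h. Then 24 h with 5 mM sodium butyrate to induce expression, then graded compound concentrations for 48 h. Viability read by CellTiter-Glo as percent of DMSO control. IC50 from mean ± SEM of at least three independent experiments.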

CHO [17] = experiment: Cytotoxicity against CHO cells expressing OATP1B1*1b after 48 hrs by […] CellTiter-Glo assay relative to wild type CHO cells; type: functional, Cricetulus griseus; outline: as §3
CHO [18] = experiment: Activation of OATP1B3 haplotype 1 (unknown origin) expressed in CHO cells assessed as increase at 50 uM after relative to control; settings: Homo sapiens
CHO [19] = experiment: Activation of OATP1B3 haplotype 1 (unknown origin) expressed in CHO cells assessed as increase of [3H]estradiol 17beta-glucuronide at 50 uM after 20 seconds relative to control; type: cell-based; settings: Homo sapiens; outline: as §2

In the case of `Nc1ccc(C(=O)Oc2c(-c3ccc(O)c(O)c3)oc3cc(O)cc(O)c3c2=O)cc1O`, the Activity (CHO [1]) is reported as 70%, the IC50 (CHO [2]) is reported as 4.1 µM and the Activity (CHO [3]) is reported as “inactive”. The Activity (CHO [4]) was “Non-toxic”, the inhibition (CHO [5]) was “Active” and the inhibition (CHO [6]) was “Active”. The inhibition (CHO [7]) was “Active”, the inhibition (CHO [8]) was “Active” and the inhibition (CHO [9]) was “Active”. For the same compound, the inhibition (CHO [10]) was “Active” and the Activity (CHO [11]) was “inactive”.

With `O=C(O[C@@H]1Cc2c(O)cc(O)cc2O[C@@H]1c1cc(O)c(O)c(O)c1)c1cc(O)c(O)c(O)c1` [EPIGALOCATECHIN GALLATE] the Activity (CHO [12]) was “Active”, the Activity (CHO [13]) was 15% and the concentration (Plasma) was 11.3 µM. The Activity (Albumin [14]) was 99%, the Activity (Albumin [15]) was 85% and the IC50 (CHO [2]) was 3.2 µM. The IC50 (CHO [3]) was 7.7 µM, the “fold change (FC)” value (CHO [16]) was 85 and the “fold change (FC)” value (CHO [17]) was 35. The IC50 (CHO [4]) was 271 µM.

In the case of `NCCCOc1cc(-c2oc3cc(O)cc(O)c3c(=O)c2O)ccc1O`, the Activity (CHO [2]) is reported as “inactive”, the Activity (CHO [3]) is reported as “inactive” and the Activity (CHO [4]) is reported as “Non-toxic”. For the same compound, the inhibition (CHO [5]) was “Active”, the inhibition (CHO [6]) was “Active” and the inhibition (CHO [7]) was “Active”.

In the case of `Nc1cc(C(=O)Oc2c(-c3ccc(O)c(O)c3)oc3cc(O)cc(O)c3c2=O)ccc1O`, the Activity (CHO [2]) is reported as “inactive”, the Activity (CHO [3]) is reported as “inactive” and the Activity (CHO [4]) is reported as “Non-toxic”. The Activity (CHO [18]) was “Active”.

`O=C(Oc1c(-c2ccc(O)c(O)c2)oc2cc(O)cc(O)c2c1=O)c1cc(O)c(O)c(O)c1` showed an Activity (CHO [1]) of 32%, an IC50 (CHO [2]) of 3.8 µM and an IC50 (CHO [3]) of 3.5 µM. The Activity (CHO [4]) was “Non-toxic”, the inhibition (CHO [5]) was “Active” and the inhibition (CHO [6]) was “Active”. For the same compound, the inhibition (CHO [7]) was “Active”, the inhibition (CHO [8]) was “Active” and the inhibition (CHO [9]) was “Active”. The inhibition (CHO [10]) was “Active” and the Activity (CHO [11]) was “inactive”.

For `O=C(Oc1cc(-c2oc3cc(O)cc(O)c3c(=O)c2O)ccc1O)c1cc(O)c(O)c(O)c1`, the IC50 (CHO [2]) was 6.8 µM, the IC50 (CHO [3]) was 7.9 µM and the Activity (CHO [4]) was “Non-toxic”. For the same compound, the inhibition (CHO [5]) was “Active”, the inhibition (CHO [6]) was “Active” and the inhibition (CHO [7]) was “Active”. The inhibition (CHO [8]) was “Active”, the inhibition (CHO [9]) was “Active” and the inhibition (CHO [10]) was “Active”.

Compound `CCCOc1cc(O)cc2oc(-c3ccc(O)c(O)c3)c(O)c(=O)c12` has an IC50 (CHO [2]) of 11.8 µM, an IC50 (CHO [3]) of 42.6 µM and an IC50 (CHO [4]) of 111 µM. For the same compound, the fold change (FC) (CHO [19]) was 3, the inhibition (CHO [5]) was “Active” and the inhibition (CHO [8]) was “Active”. The inhibition (CHO [9]) was “Active” and the inhibition (CHO [10]) was “Active”.
